E-sel inducer: E-selectin induction on HUVECs; P16581; HUVEC E-selectin immunofluorescence imaging; normalized: neutral wells 0, TNF-alpha wells 100; activation, % at 7.58 µM; 260,000 compounds, 0.37% hits;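 active means mean E-selectin-positive cell signal at least 10% of the positive control, reached in at least 60% of replicates, without over 20% cell loss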
Target sequence (P16581 whole entry, looked up): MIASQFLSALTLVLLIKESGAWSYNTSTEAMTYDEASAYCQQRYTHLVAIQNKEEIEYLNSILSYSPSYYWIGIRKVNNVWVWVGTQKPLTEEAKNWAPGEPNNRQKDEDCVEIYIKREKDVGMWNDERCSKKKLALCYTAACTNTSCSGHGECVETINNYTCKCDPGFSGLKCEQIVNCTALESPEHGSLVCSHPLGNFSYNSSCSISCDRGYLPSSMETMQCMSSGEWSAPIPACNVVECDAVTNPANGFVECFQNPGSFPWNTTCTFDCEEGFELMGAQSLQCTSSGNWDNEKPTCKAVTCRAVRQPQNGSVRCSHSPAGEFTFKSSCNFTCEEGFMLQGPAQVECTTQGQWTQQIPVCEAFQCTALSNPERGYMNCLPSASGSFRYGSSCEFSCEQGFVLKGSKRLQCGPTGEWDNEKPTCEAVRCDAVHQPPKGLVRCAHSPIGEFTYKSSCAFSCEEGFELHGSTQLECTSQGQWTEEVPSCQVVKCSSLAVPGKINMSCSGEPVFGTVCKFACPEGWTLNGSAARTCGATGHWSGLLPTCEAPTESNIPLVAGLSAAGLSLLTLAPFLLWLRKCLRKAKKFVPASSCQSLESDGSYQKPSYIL
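Read-out: % PE-positive cells | Test system: HUVEC | Doses: One compound dose added by pin transfer | Buffer or medium: EGM-2 over gelatin coat | Signal: Immunofluorescence imaging | Benchmarks: TNF-alpha, DMSO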
HIV Env fusion: HIV envelope-mediated fusion inhibition; HeLa-JRFL Env/CEM21 cell fusion, luciferase; inhibition, % at 12.3 µM; 360,000 compounds, 1.1% hits;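 active means mean replicate inhibition score of at least 50 and every replicate individually at or above 50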
FGF22 binding: FGF22 (human) thermal shift binding. Q9HCT0. recombinant FGF22 thermal shift, SYPRO orange fluorescence; percent of sucrose octasulfate shift, DMSO zero. activity (Tm shift, normalised), % at 9.99 µM. 340,000 compounds, 1.5% hits;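 active means mean Tm shift, scaled 0 neutral to 100 positive control, at about 1.3% or above, every replicate too, limit read from the data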
Target sequence (Q9HCT0 whole entry, looked up): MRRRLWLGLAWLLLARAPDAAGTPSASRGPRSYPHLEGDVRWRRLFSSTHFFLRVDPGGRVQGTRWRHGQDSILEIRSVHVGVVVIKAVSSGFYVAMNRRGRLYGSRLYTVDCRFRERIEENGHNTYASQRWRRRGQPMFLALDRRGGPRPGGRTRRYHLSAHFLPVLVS
F508del corr: correctors of CFTR F508del function in bronchial epithelial cells | AID 720511 | activity (quench increase), % at 7.58 µM | CFBE cells, YFP halide quenching; stimulated with forskolin plus potentiator P3; % fluorescence drop versus neutral controls | 350,000 compounds, 0.36% hits;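 active means mean added fluorescence quench of at least 8% versus neutral control, with both replicates also reaching 8%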;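 further: cells transiently co-express mutant CFTR-F508del with the halide-sensitive YFP; corrector assay measuring rescue of mutant channel to the surface after 24 h compound exposure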
S100A4 inh HTS: S100A4-myosin IIA interaction inhibition. S100A4/TAMRA-MyoIIA peptide fluorescence polarization. inhibition, % at 10.7 µM. 360,000 compounds, 0.14% hits. AID 652163;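 active means mean inhibition of at least 70% across replicates, with every replicate also reaching that level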
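Test system: S100A4 monomer protein; Medium: HEPES pH 7.2 with CaCl2, KCl, NaCl, DTT, Triton; Probe or stimulus: TAMRA-labelled myosin IIA heavy-chain peptide probe, 5 nM; Doses: one dose per compound; Times: polarization read 5 min after assay mix addition, stable 5–60 min; Benchmarks: neutral control DMSO, positive control TFP.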
Each line names hits and unclear results; the compound was inactive in the other large screens; [ ] = dose if it differs, or a comment. Sampled rows, rich in hits. Any-hit rate of the full collection: about 2.7%.

O=C(Nc1ccccc1)[C@@H]1[C@@H](CO)[C@@H]2Cn3c(cccc3=O)[C@H]1N2C(=O)c1ccccc1	none (no result: HIV Env fusion)
CC(C)NC(=O)N(C)C[C@@H]1OCCCC[C@H](C)Oc2ccc(NC(=O)CCC(F)(F)F)cc2C(=O)N([C@@H](C)CO)C[C@H]1C	none
C[C@@H]1CN([C@@H](C)CO)C(=O)c2cc(-c3ccc(C#N)cc3)cnc2O[C@H]1CN(C)C(=O)Nc1ccc(F)cc1	none
O=C1O[C@@H](c2ccccc2)[C@@H](c2ccccc2)N2[C@@H](c3ccccc3OCCO)[C@]3(C(=O)Nc4ccc(C#CCCO)cc43)[C@@H](C(=O)O)[C@H]12	FGF22 binding 16.0 (no result: E-sel inducer)
COc1cccc(C2=NOC(C(=O)Nc3cccnc3Cl)C2)c1 (stereo not given)	FGF22 binding 44.1 (no result: E-sel inducer)
CCCCn1c(=O)c(CC(C)=O)nc2ccccc21	FGF22 binding 44 (no result: E-sel inducer)
COc1cc2c(c(OCC(=O)NC(C)C)c1)C(=O)O[C@@H](C)CCCC(=O)CCCCC2	HIV Env fusion 87.5 (no result: E-sel inducer)
Cc1cc(C)c(C(=O)COC(=O)c2cccnc2Cl)c(C)c1	FGF22 binding 43
CCCNC(=O)N1CCC2(CC1)CN(C(=O)Nc1ccc(F)cc1)[C@@H](CO)c1[nH]c3cc(OC)ccc3c12	none (no result: HIV Env fusion)
Cc1ccc(-c2ccc(/C=C3/NC(=O)NC3=O)o2)cc1[N+](=O)[O-]	none (no result: E-sel inducer)
CCC(=O)Nc1cc(-c2cc3ccccc3oc2=O)ccc1OC	FGF22 binding 43 (no result: E-sel inducer)
Cc1ccc(S(=O)(=O)N(C)C[C@H]2Oc3c(NC(=O)Nc4c(C)noc4C)cccc3C(=O)N([C@H](C)CO)C[C@@H]2C)cc1	none
CC1CN(S(=O)(=O)c2cccc(C(=O)Nc3cc(Cl)ccc3N3CCOCC3)c2)CC(C)O1 (stereo not given)	F508del corr 19.6 (no result: HIV Env fusion)
CO[C@@H]1CN(C)C(=O)c2cc(NS(C)(=O)=O)ccc2OC[C@H](C)N(C)C[C@@H]1C	none
O=C(c1cccc(Cl)c1)N1CCC(=O)N(C(COCc2ccccc2)Cc2ccccc2)CC1 (stereo not given)	none (no result: E-sel inducer)
COC(=O)c1sc(NC(=O)c2c(C)noc2C)nc1C	none
COc1ccc2c3c([nH]c2c1)[C@H](CO)N(S(C)(=O)=O)CC31CCN(C(=O)c2ccccc2)CC1	none (no result: HIV Env fusion)
FC(F)(F)c1cccc(OCc2nnc3n2CCC3)c1	none (no result: E-sel inducer)
O=C(C[C@@H]1C/C=C/CC[C@H](Cc2ccc(F)cc2)C(=O)O[C@H](c2ccccc2)CNC1=O)NCCO	HIV Env fusion 67
O=C(C[C@H]1C/C=C\CC[C@H](Cc2ccc(F)cc2)C(=O)O[C@@H](c2ccccc2)CNC1=O)N[C@@H](CO)Cc1ccccc1	FGF22 binding 44 (no result: HIV Env fusion)
C[C@@H]1CCCCO[C@H](CN(C)S(=O)(=O)c2ccc(F)cc2)[C@@H](C)CN([C@H](C)CO)C(=O)c2cc(NS(=O)(=O)c3ccccc3)ccc2O1	none
Cc1ccc(Cn2ncc3c(N4CCN(Cc5ccc(Cl)cc5)CC4)ncnc32)cc1	HIV Env fusion 96 (no result: E-sel inducer, FGF22 binding, F508del corr, S100A4 inh HTS)
C[C@H]1CN([C@@H](C)CO)C(=O)Cc2cc(NC(=O)Nc3cccc4ccccc34)ccc2O[C@H]1CN(C)S(=O)(=O)c1ccc(F)cc1	HIV Env fusion 59[16.7 µM]
CN(C)C(=O)C[C@@H]1C[C@@H]2c3cc(NS(=O)(=O)c4ccc(F)cc4)ccc3O[C@@H]2[C@@H](CO)O1	HIV Env fusion 70[16.7 µM] (no result: S100A4 inh HTS)
O=C(COC(=O)c1ccc(Cl)nc1)NCc1ccc(F)cc1	none (no result: E-sel inducer)
Cc1[nH][nH]c(=O)c1C(c1ccc(-c2ccc(F)cc2)o1)c1c(C)[nH][nH]c1=O	FGF22 binding 43.0
COc1ccc2c3c([nH]c2c1)[C@@H](CO)N(C(=O)C1CCC1)CC31CN(Cc2nccs2)C1	none (no result: HIV Env fusion)
Cc1ccccc1S(=O)(=O)NCC[C@@H]1CC[C@H](NC(=O)C2CCC2)[C@H](CO)O1	none
O=C1C(SCCO)=C(SCCO)C(=O)c2ccccc21	F508del corr 10
COc1cc(OCC(=O)NC(C)C)cc2c1C(=O)O[C@@H](C)CCCC(=O)CCCCC2	HIV Env fusion 72.7 (no result: E-sel inducer)
C[C@H](CO)N1C[C@H](C)[C@@H](CN(C)S(=O)(=O)c2ccccc2)Oc2cc(-c3cccc(F)c3)ccc2S1(=O)=O	none
CC(C)NC(=O)Nc1ccc2c(c1)C(=O)N([C@H](C)CO)C[C@@H](C)[C@H](CN(C)C(=O)Nc1ccc(C(F)(F)F)cc1)OCCCC[C@H](C)O2	HIV Env fusion 75[16.7 µM]
CCOC(=O)C1=C(C)NC(C)=C(C(=O)OCC)C1C(=O)OCC(=O)N1CCC(C)CC1	FGF22 binding 43
CN(CC(=O)Nc1cc(C(F)(F)F)ccc1-n1cncn1)Cc1nc2ccccc2c(=O)[nH]1	none (no result: E-sel inducer)
CC(=O)Nc1ccc(-c2csc(NC(=O)CN3C(=O)NC4(CCCC4)C3=O)n2)cc1	F508del corr 8.1 (no result: E-sel inducer)
Cc1ccc(OCCCCn2cnc3ccccc32)cc1	none
O=C(c1ccccc1F)N1CCN(Cc2cccc(Cl)c2)CC1	HIV Env fusion 69 (no result: E-sel inducer, FGF22 binding, F508del corr, S100A4 inh HTS)
N#Cc1c(NC(=O)CSc2ncc(-c3ccccc3)n2CC2CCCO2)sc2c1CCCC2 (stereo not given)	HIV Env fusion 67.5 (no result: E-sel inducer, FGF22 binding, F508del corr, S100A4 inh HTS)
CO[C@H]1CN(C)C(=O)c2ccc(NS(=O)(=O)c3cn(C)cn3)cc2OC[C@H](C)N(CC2CC2)C[C@H]1C	none (no result: HIV Env fusion)
CC1(C(=O)Nc2ccc3c(c2)OCCO3)CCN1Cc1csc2ccccc12 (stereo not given)	none
Cc1cc(OC(=O)c2ccc(S(=O)(=O)N3CCCCC3)cc2)c([N+](=O)[O-])c(=O)[nH]1	none (no result: E-sel inducer)
COc1ccc(S(=O)(=O)Nc2ccc3c(c2)CC(=O)N([C@H](C)CO)C[C@H](C)[C@H](CN(C)S(=O)(=O)c2ccc(F)cc2)O3)cc1	HIV Env fusion 91[16.7 µM] (no result: S100A4 inh HTS)
COc1ccccc1S(=O)(=O)n1cc(Cc2ccccc2)c(N)n1	HIV Env fusion 79 (no result: E-sel inducer, FGF22 binding, F508del corr, S100A4 inh HTS)
COc1ccc(C(=O)NC(C)c2nc3ccccc3n2C)cc1OC (stereo not given)	none (no result: E-sel inducer, FGF22 binding, F508del corr, S100A4 inh HTS)
C[C@H]1CCCCO[C@@H](CN(C)C(=O)Nc2ccc(C(F)(F)F)cc2)[C@@H](C)CN([C@@H](C)CO)C(=O)c2cc(NC(=O)Nc3ccc(F)cc3)ccc2O1	F508del corr 8.3
Nc1ncnc2c(C3OC(CO)C(O)C3O)scc12 (stereo not given)	HIV Env fusion 109, FGF22 binding 43
Cc1n[nH]c(=O)nc1NCc1ccccc1	none (no result: E-sel inducer, FGF22 binding, F508del corr, S100A4 inh HTS)
CC(=O)N1Cc2cc(C(=O)NCC(F)(F)F)nc(-c3cccc(-c4cccnc4)c3)c2[C@H]1CCO	none
CCOC(=O)[C@@H]1[C@H]2COc3ccccc3[C@@H]2N2C(=O)N(c3cccc(Cl)c3)C(=O)[C@]12C	none
COc1ccc([C@@H]2[C@@H]3C(=O)N(C(C)(C)C)C(=O)[C@@H]3[C@]3(C)C(=O)N(c4cccc(C)c4)C(=O)N23)cc1	none
O=C(O)Cn1c2c(c3ccccc31)CSc1ccc(Cl)cc1-2	FGF22 binding 1.9
Cc1onc(-c2ccc(Cl)cc2)c1-c1ccnc(SCC(=O)Nc2cc(Cl)cc(Cl)c2)n1	HIV Env fusion 75 (no result: E-sel inducer)
CC(C)NC(=O)Nc1cccc2c1O[C@H](CN(C)Cc1ccncc1)[C@@H](C)CN([C@H](C)CO)C2=O	E-sel inducer 81 (no result: HIV Env fusion)
N#Cc1ccc(-c2cccs2)nc1SCc1cccnc1	F508del corr 9.0 (no result: E-sel inducer)
CCNC(=O)C[C@@H]1C=C[C@@H](NC(=O)NC2CCCCC2)[C@H](CO)O1	F508del corr 8.8, S100A4 inh HTS inconclusive
CC1(C(=O)NCc2ccc3c(c2)OCO3)CCN1Cc1csc2ccccc12 (stereo not given)	HIV Env fusion 98
C[C@@H]1CN([C@H](C)CO)C(=O)c2cc(NS(=O)(=O)c3ccc(F)cc3)ccc2O[C@@H](C)CCCCO[C@@H]1CN(C)C(=O)NC1CCCCC1	S100A4 inh HTS 120
COc1cccc(-c2ccc([C@H]3[C@@H](CO)N4C(=O)CN(C(=O)NC(C)C)C[C@@H]34)cc2)c1	none (no result: HIV Env fusion)
